Measurements from ChEMBL document CHEMBL1138561, “Synthesis of novel N-protected hydrophobic phenylalanines and their application in potential antibacterials” (2009).
≈ marks a conversion by molar mass, not a printed value.

Legend:
Staphylococcus aureus = assay: Antibacterial activity against Staphylococcus aureus ATCC 6538 after 18 hrs; assay type: functional; conditions: ATCC 6538, 18 h
Outline: (§1)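 Broth microdilution in Mueller–Hinton medium, with the inoculum a 1/10 dilution of seed culture. Peptoids were dissolved in 50% MeOH/H2O to 1 mg/mL, added to the top row and serially diluted down the plate. Plates were incubated at 37 °C with shaking at 100 rpm for 18 h, with two peptoids per plate.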

Enterococcus faecalis = assay: Antibacterial activity against vancomycin-sensitive Enterococcus faecalis; assay type: functional; outline: as §1

Question: C=CC[C@H](NC(=O)[C@H](CCCCN)NC(=O)[C@H](Cc1ccc(-c2c3ccccc3cc3ccccc23)cc1)NC(C)=O)C(=O)OC.Cl was tested. Which MIC (Staphylococcus aureus) did it give?
Answer: 31.3 µg/mL

Question: And the MIC (Enterococcus faecalis)?
Answer: > 125 µg/mL

Question: Which results are given for C=CC[C@H](NC(=O)[C@H](CCCCN)NC(=O)[C@H](Cc1ccc(-c2cc3ccccc3c3ccccc23)cc1)NC(C)=O)C(=O)OC.Cl?
Answer: MIC (Staphylococcus aureus): 15.6 µg/mL; MIC (Enterococcus faecalis): > 125 µg/mL

Question: What does the source list for C=CC[C@H](NC(=O)[C@@H](CCCNC(=N)N)NC(=O)[C@H](CCCCN)NC(=O)[C@H](Cc1ccc(-c2cc3ccccc3c3ccccc23)cc1)NC(C)=O)C(=O)OCc1ccccc1.Cl.Cl?
Answer: MIC (Staphylococcus aureus): 7.8 µg/mL; MIC (Enterococcus faecalis): > 125 µg/mL

Question: Which MIC (Staphylococcus aureus) does the source give for C=CC[C@H](NC(=O)[C@@H](CCCNC(=N)N)NC(=O)[C@H](CCCCN)NC(=O)[C@H](Cc1ccc(-c2c3ccccc3cc3ccccc23)cc1)NC(C)=O)C(=O)OCc1ccccc1.Cl.Cl here?
Answer: 15.6 µg/mL

Question: And the MIC (Enterococcus faecalis)?
Answer: > 125 µg/mL

Question: For C=CCOc1ccc(C[C@H](NC(C)=O)C(=O)N[C@@H](CCCCN)C(=O)N[C@H](CCCNC(=N)N)C(=O)N[C@@H](CC=C)C(=O)OCc2ccccc2)cc1.Cl.Cl, which MIC (Staphylococcus aureus) is on record?
Answer: > 125 µg/mL

Question: What about the MIC (Enterococcus faecalis) of the same compound?
Answer: > 125 µg/mL

Question: With CN[C@H](CC(C)C)C(=O)N[C@H]1C(=O)N[C@@H](CC(N)=O)C(=O)N[C@H]2C(=O)N[C@H]3C(=O)N[C@H](C(=O)N[C@H](C(=O)O)c4cc(O)cc(O)c4-c4cc3ccc4O)[C@H](O)c3ccc(c(Cl)c3)Oc3cc2cc(c3O[C@@H]2O[C@H](CO)[C@@H](O)[C@H](O)[C@H]2O[C@H]2C[C@](C)(N)[C@H](O)[C@H](C)O2)Oc2ccc(cc2Cl)[C@H]1O [VANCOMYCIN] as the compound, how does the MIC (Staphylococcus aureus) read?
Answer: 1.95 µg/mL (≈ 1.35 µM)
